Test results published in paper PMC5615838 (Toxicology Reports, 2016).

Assays:
[1] = toxicokinetics in 90-day toxicity study; assay type: in vivo, rat; conditions: rat, plasma, po; for AUC(0-t): AUC0-24h
In short: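 In the 90-day dietary study (10, 30, 100 mg/kg bw/day), plasma taken at 6 time points over 24 h on Day 7, Week 6 and Week 13, assayed by validated LC-MS/MS. […] Accumulation ratio = AUC0-24h at Week 6 or 13 / Day 7.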

[2] = definitive developmental toxicity study; assay type: in vivo, rat
[3] = female, Sprague-Dawley, 30 mg/kg, Week 6, 30 mg/kg bw, F
[4] = female, Sprague-Dawley, 100 mg/kg, Week 6, 100 mg/kg bw, F
[5] = male, Sprague-Dawley [Crl:CD(SD)], 10 mg/kg, Day 7, 10 mg/kg bw, M
[6] = male, Sprague-Dawley [Crl:CD(SD)], 10 mg/kg, Week 13, 10 mg/kg bw, M
[7] = male, Sprague-Dawley [Crl:CD(SD)], 30 mg/kg, Day 7, 30 mg/kg bw, M
[8] = male, Sprague-Dawley [Crl:CD(SD)], 30 mg/kg, Week 13, 30 mg/kg bw, M
[9] = male, Sprague-Dawley [Crl:CD(SD)], 100 mg/kg, Day 7, 100 mg/kg bw, M
[10] = male, Sprague-Dawley [Crl:CD(SD)], 100 mg/kg, Week 13, 100 mg/kg bw, M
[11] = male, Sprague-Dawley, 10 mg/kg, Week 6, 10 mg/kg bw, M
[12] = male, Sprague-Dawley, 30 mg/kg, Week 6, 30 mg/kg bw, M
[13] = male, Sprague-Dawley, 100 mg/kg, Week 6, 100 mg/kg bw, M

`Cc1noc(C)c1Cn1cc(N2C(=O)CN(Cc3cccc(O)c3)C2=O)cn1` [S6821, 3-(1-((3,5-dimethylisoxazol-4-yl)methyl)-1H-pyrazol-4-yl)-1-(3-hydroxybenzyl)imidazolidine-2,4-dione] showed a Cmax ([1]; female, Sprague-Dawley, 10 mg/kg, Week 6, 10 mg/kg bw, F) of 6.34 ng/mL, an AUC(0-t) [1, 3] of 331 ng·h/mL and a Cmax [1, 3] of 17.5 ng/mL. The AUC(0-t) [1, 4] was 1300 ng·h/mL, the Cmax [1, 4] was 95.6 ng/mL and the AUC(0-t) [1, 5] was 118 ng·h/mL. The AUC(0-t) [1, 6] was 123 ng·h/mL, the Cmax [1, 5] was 6.05 ng/mL and the Cmax [1, 6] was 5.99 ng/mL. It also gave an AUC(0-t) [1, 7] of 295 ng·h/mL, an AUC(0-t) [1, 8] of 305 ng·h/mL and a Cmax [1, 7] of 16.7 ng/mL. The Cmax [1, 8] was 18.3 ng/mL, the AUC(0-t) [1, 9] was 844 ng·h/mL and the AUC(0-t) [1, 10] was 925 ng·h/mL. For the same molecule, the Cmax [1, 9] was 41.4 ng/mL, the Cmax [1, 10] was 54.7 ng/mL and the AUC(0-t) [1, 11] was 126 ng·h/mL. For the same molecule, the Cmax [1, 11] was 10.7 ng/mL, the AUC(0-t) [1, 12] was 293 ng·h/mL and the Cmax [1, 12] was 24.6 ng/mL. For the same molecule, the AUC(0-t) [1, 13] was 758 ng·h/mL, the Cmax [1, 13] was 43.7 ng/mL and the “Malformations, fetuses (litters)” value ([2]; 125 mg/kg bw/day, of 347(25) evaluated) was 3(2). For the same molecule, the “Malformations, fetuses (litters)” value ([2]; 500 mg/kg bw/day, of 364(25) evaluated) was 2(2), the “Malformations, fetuses (litters)” value ([2]; 1000 mg/kg bw/day, of 327(22) evaluated) was 4(3) and the “Corpora Lutea” value ([2]; Mean, 125 mg/kg bw/day) was 15.4. The “Dead Fetuses” value ([2]; Mean, 125 mg/kg bw/day) was 0.0, the “Fetal Wt.” value ([2]; Mean, 125 mg/kg bw/day) was 5.7 g and the “Fetuses, Sex F” value ([2]; Mean, 125 mg/kg bw/day) was 6.8. For the same molecule, the “Fetuses, Sex M” value ([2]; Mean, 125 mg/kg bw/day) was 7.1, the “Implant. Sites” value ([2]; Mean, 125 mg/kg bw/day) was 14.6 and the “Post- Implant. Loss” value ([2]; Mean, 125 mg/kg bw/day) was 0.7. The “Pre- Implant. Loss” value ([2]; Mean, 125 mg/kg bw/day) was 0.8, the “Resorptions Early” value ([2]; Mean, 125 mg/kg bw/day) was 0.7 and the “Resorptions Late” value ([2]; Mean, 125 mg/kg bw/day) was 0.0. For the same molecule, the “Corpora Lutea” value ([2]; Mean, 500 mg/kg bw/day) was 16.6, the “Dead Fetuses” value ([2]; Mean, 500 mg/kg bw/day) was 0.0 and the “Fetal Wt.” value ([2]; Mean, 500 mg/kg bw/day) was 5.6 g. The “Fetuses, Sex F” value ([2]; Mean, 500 mg/kg bw/day) was 7.4, the “Fetuses, Sex M” value ([2]; Mean, 500 mg/kg bw/day) was 7.2 and the “Implant. Sites” value ([2]; Mean, 500 mg/kg bw/day) was 15.4. For the same molecule, the “Post- Implant. Loss” value ([2]; Mean, 500 mg/kg bw/day) was 0.8, the “Pre- Implant. Loss” value ([2]; Mean, 500 mg/kg bw/day) was 1.2 and the “Resorptions Early” value ([2]; Mean, 500 mg/kg bw/day) was 0.8. The “Resorptions Late” value ([2]; Mean, 500 mg/kg bw/day) was 0.0, the “Corpora Lutea” value ([2]; Mean, 1000 mg/kg bw/day) was 16.9 and the “Dead Fetuses” value ([2]; Mean, 1000 mg/kg bw/day) was 0.0. The “Fetal Wt.” value ([2]; Mean, 1000 mg/kg bw/day) was 5.6 g, the “Fetuses, Sex F” value ([2]; Mean, 1000 mg/kg bw/day) was 7.4 and the “Fetuses, Sex M” value ([2]; Mean, 1000 mg/kg bw/day) was 7.5. For the same molecule, the “Implant. Sites” value ([2]; Mean, 1000 mg/kg bw/day) was 15.8, the “Post- Implant. Loss” value ([2]; Mean, 1000 mg/kg bw/day) was 0.9 and the “Pre- Implant. Loss” value ([2]; Mean, 1000 mg/kg bw/day) was 1.1. The “Resorptions Early” value ([2]; Mean, 1000 mg/kg bw/day) was 0.9, the “Resorptions Late” value ([2]; Mean, 1000 mg/kg bw/day) was 0.0 and the “Dead Fetuses” value ([2]; Total, 125 mg/kg bw/day) was 0. For the same molecule, the “Fetuses, Sex F” value ([2]; Total, 125 mg/kg bw/day) was 170, the “Fetuses, Sex M” value ([2]; Total, 125 mg/kg bw/day) was 177 and the “Implant. Sites” value ([2]; Total, 125 mg/kg bw/day) was 364. The “Post- Implant. Loss” value ([2]; Total, 125 mg/kg bw/day) was 17, the “Pre- Implant. Loss” value ([2]; Total, 125 mg/kg bw/day) was 20 and the “Resorptions Early” value ([2]; Total, 125 mg/kg bw/day) was 17. For the same molecule, the “Resorptions Late” value ([2]; Total, 125 mg/kg bw/day) was 0, the “Corpora Lutea” value ([2]; Total, 500 mg/kg bw/day) was 415 and the “Dead Fetuses” value ([2]; Total, 500 mg/kg bw/day) was 0. The “Fetuses, Sex F” value ([2]; Total, 500 mg/kg bw/day) was 185, the “Fetuses, Sex M” value ([2]; Total, 500 mg/kg bw/day) was 179 and the “Implant. Sites” value ([2]; Total, 500 mg/kg bw/day) was 384. The “Post- Implant. Loss” value ([2]; Total, 500 mg/kg bw/day) was 20, the “Pre- Implant. Loss” value ([2]; Total, 500 mg/kg bw/day) was 31 and the “Resorptions Early” value ([2]; Total, 500 mg/kg bw/day) was 19. The “Resorptions Late” value ([2]; Total, 500 mg/kg bw/day) was 1, the “Corpora Lutea” value ([2]; Total, 1000 mg/kg bw/day) was 372 and the “Dead Fetuses” value ([2]; Total, 1000 mg/kg bw/day) was 0. For the same molecule, the “Fetuses, Sex F” value ([2]; Total, 1000 mg/kg bw/day) was 162, the “Fetuses, Sex M” value ([2]; Total, 1000 mg/kg bw/day) was 165 and the “Implant. Sites” value ([2]; Total, 1000 mg/kg bw/day) was 347. For the same molecule, the “Post- Implant. Loss” value ([2]; Total, 1000 mg/kg bw/day) was 20, the “Pre- Implant. Loss” value ([2]; Total, 1000 mg/kg bw/day) was 25 and the “Resorptions Early” value ([2]; Total, 1000 mg/kg bw/day) was 20. The “Resorptions Late” value ([2]; Total, 1000 mg/kg bw/day) was 0 and the “NOAEL for both maternal toxicity and embryo/fetal development” value ([2]; oral gavage, gestation days 6-20) was “NOAEL for both maternal toxicity and embryo/fetal development = 1000 mg/kg bw/day”.
